NPY1 pot ag – potentiators or agonists of human neuropeptide Y receptor Y1 | P25929 | NPY-Y1 expressing cells, potentiator/agonist activation | activation, % at 3.6 µM | actives 0.37% (n = 220,000) | AID 1304; in the data active = activation above about 33%, passing the limit was not always enough;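 also: cells stimulated with NPY at EC10 then isoproterenol at EC100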
Target sequence (P25929 whole entry, looked up): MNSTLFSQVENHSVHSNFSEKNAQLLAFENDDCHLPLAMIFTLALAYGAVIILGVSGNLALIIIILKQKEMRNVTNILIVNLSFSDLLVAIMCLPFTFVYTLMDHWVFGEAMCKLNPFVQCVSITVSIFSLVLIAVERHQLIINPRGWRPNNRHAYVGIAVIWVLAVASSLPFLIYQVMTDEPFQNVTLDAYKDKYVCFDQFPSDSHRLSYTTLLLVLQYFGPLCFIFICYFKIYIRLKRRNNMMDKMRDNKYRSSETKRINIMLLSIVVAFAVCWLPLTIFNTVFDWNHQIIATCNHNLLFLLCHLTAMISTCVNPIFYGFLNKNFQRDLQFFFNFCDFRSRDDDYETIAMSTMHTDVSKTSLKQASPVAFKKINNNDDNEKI
NPY-Y1 antag – blocks the human neuropeptide Y Y1 receptor; P25929; HEK293-CNG Y1 cells, membrane potential fluorescence; NPY at EC95, then isoproterenol; inhibition, % at 3.6 µM; actives 1% (n = 200,000); AID 1040;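 active = inhibition above the campaign mean inhibition of all tested compounds plus 3 SD, cut at about 20% in these data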
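Test system – HEK293 Y1/CNG channel cell line · Also added – NPY agonist 25 nM, then isoproterenol 1 µM plus Ro 20-1724 25 µM · Compound dosing – one concentration, 3.6 µM, in 0.4% DMSO · Schedule – compound incubation 1 h at room temperature, readout 45 min post-stimulation · Technique – fluorescence, membrane potential probe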
NPY Y2 blocker – antagonists of human neuropeptide Y receptor Y2; P49146; NPY-Y2 expressing cells, antagonist mode; inhibition, % at 2.7 µM; actives 0.99% (n = 140,000); in the data active = inhibition above about 17%
NPY2 pot ag – potentiators or agonists of human neuropeptide Y receptor Y2 | cells expressing NPY-Y2, potentiator/agonist read-out | actives 0.45% (n = 220,000) | AID 1359 | activation, % at 3.6 µM; in the data active = activation above about 27%;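 also: cells stimulated with NPY near EC25 plus isoproterenol at EC100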
NPY-Y1 antag ct – antagonizes human NPY-Y1, counter-screen to NPY-Y2 antagonists | shares compounds with NPY Y2 blocker | AID 1256 | cell-based NPY-Y1 antagonism counterscreen | inhibition, % at 3.6 µM | actives 19% (n = 710); in the data active = inhibition above about 20%;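 also: cells challenged with NPY then isoproterenol with cAMP sensed through a CNG channel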
NPY2 antag conf – confirmation of human neuropeptide Y receptor Y2 antagonists; shares compounds with NPY Y2 blocker; HEK293 NPY-Y2 CNG channel, membrane potential fluorescence; inhibition, % at 2.8 µM; actives 32% (n = 710);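 active = mean inhibition of triplicate wells above the hit cutoff set in the primary screen, cut at about 17% in these data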
Numbers stand for hits; . = inactive; / = no result shown. This is a sample that favours compounds with a hit; in the whole collection about 1.8% have one here.

SMILES	NPY1 pot ag	NPY-Y1 antag	NPY Y2 blocker	NPY2 pot ag	NPY-Y1 antag ct	NPY2 antag conf
COc1ccc(/C=N/NC(=O)c2cccc(OC(F)(F)C(F)F)c2)cc1O	.	.	17	.	.	.
CC1=CC(C)(C)N(S(=O)(=O)c2ccc(F)cc2)c2ccc(C)cc21	.	.	19	.	.	.
O=C(CSCc1ccc(Cl)cc1)N/N=C/c1c(Cl)cccc1Cl	.	.	17	.	.	26
O=C(CSc1nc2ccccc2s1)NCCOc1ccc(Cl)cc1	.	.	19.8	.	.	.
N=c1c2c(ncn1Cc1ccco1)Oc1c(ccc3ccccc13)C2c1ccccc1 (stereo unspecified)	.	.	19	.	.	.
COc1ccc(C2Nc3ccccc3C(=O)N2c2ccc(C)cc2)cc1Cn1cc([N+](=O)[O-])cn1 (stereo unspecified)	.	.	19	.	27	63
Cc1cccc(C)c1OCC(O)CN (stereo unspecified)	.	.	.	.	/	/
CCn1cc(CN(C)S(=O)(=O)c2ccc3ccccc3c2)c(C)n1	.	.	24.6	.	.	.
CCCc1nn2c(N)c(/C=C3\C=Nc4ccccc43)c(=O)nc2s1	.	.	.	.	/	/
CCOC(=O)CCC(NC(=O)CCCCCCCC(=O)NC(CCC(=O)OCC)C(=O)OCC)C(=O)OCC (stereo unspecified)	.	.	.	.	/	/
CC(C)OC(=O)c1c(N)n(CCCN2CCOCC2)c2nc3ccccc3nc12	.	.	.	.	/	/
CCc1cccc(CC)c1NC(=O)CSc1nc2ccc(N3C(=O)C4C(C3=O)[C@H]3C=C[C@@H]4C3)cc2s1 (stereo partly specified)	.	.	.	.	/	/
Cc1ccccc1OCC(=O)NNC(=O)CCN1C(=O)c2ccccc2C1=O	.	.	/	.	/	/
CC1=C(C(=O)OCc2ccc3c(c2)OCO3)C(c2ccc(F)cc2)NC(=O)N1 (stereo unspecified)	.	.	24	.	.	.
Cc1nc(N2CCC(C)CC2)c2oc3ccccc3c2n1	.	.	19	.	.	36
Cc1cccc(N2CCN(C(=O)CCCOc3ccccc3)CC2)c1C	.	.	19	.	.	.
COc1ccccc1Cn1c(-c2ccccc2OC)nc2ccccc21	.	.	.	.	/	/
COc1ccc(-c2[nH]c3ccccc3c2SCCNC(=O)c2ccccc2)cc1	.	.	.	.	/	/
CCc1ccc(/C=N/NC(=S)NCCc2ccccc2)cc1	.	.	33	.	28	30
NC(=O)c1c(NC(=O)CSc2nnc(-c3ccco3)n2-c2ccccc2)sc2c1CCC2	.	.	.	.	/	/
COc1ccc(-n2nc(C(=O)c3cccs3)cc(-c3nc4ccccc4[nH]3)c2=N)cc1	.	.	.	.	/	/
Cc1ccc(S(=O)(=O)O/N=C2\CCCc3ccccc32)cc1	.	.	.	.	/	/
O=C(Nc1ccc2nc(SCc3ccc(Cl)cc3)sc2c1)c1ccccc1C(=O)N1CCOCC1	.	.	.	.	/	/
CCOC(=O)N1CCN(CC(O)COCc2ccccc2)CC1 (stereo unspecified)	.	.	.	.	/	/
Cc1cccc(N2CCN(C(=O)C(Cc3ccccc3)n3cccc3)CC2)c1C (stereo unspecified)	.	.	26	.	.	.
SMILES	NPY1 pot ag	NPY-Y1 antag	NPY Y2 blocker	NPY2 pot ag	NPY-Y1 antag ct	NPY2 antag conf
Cc1nc2ccccc2cc1OCc1ccc(Cl)cc1	.	.	19	.	22	17
COc1ccc(C(C)=O)cc1CSc1nc2ccccc2c(=O)n1-c1cccc(C)c1	.	.	.	.	/	/
COC(=O)c1ccc(Cn2cnc3c(cnn3-c3ccc(F)cc3)c2=O)o1	.	.	.	.	/	/
S=C(NCCc1ccccc1)N/N=C/c1ccccc1Cl	.	.	43	.	.	18
CCC(C)(C)n1nnnc1C(c1ccc2ncccc2c1)N1CCN(c2ccc(O)cc2)CC1 (stereo unspecified)	.	/	/	.	/	/
CC(C)(C)NCc1cc(Br)ccc1OCc1cccs1	.	.	20	.	.	.
CCN(CC)C(=S)SC1CCCCN(C(=O)c2ccc(F)cc2)C1=O (stereo unspecified)	.	.	/	.	/	/
Nn1c(SCc2cccc(Br)c2)nnc1-c1ccncc1	.	/	/	.	/	/
COc1ccc(C(C)=O)cc1CSc1nc2ccccc2c(=O)n1-c1ccccc1C	.	.	20	.	.	.
CCC(C)(C(=O)NC1CCCC1)N(Cc1ccco1)C(=O)c1ccccn1 (stereo unspecified)	.	.	23	.	.	.
COc1cc(C(C(=O)NC2CCCCC2)N(Cc2ccco2)C(=O)c2cnccn2)cc(OC)c1OC (stereo unspecified)	.	.	/	.	/	/
COC(=O)c1ccc(CSc2nc3ccccc3c(=O)n2-c2ccccc2)o1	.	.	18	.	.	47
O=C(O)CCNS(=O)(=O)c1ccc2c(c1)Cc1ccccc1-2	.	.	27	.	.	.
CCOc1ccc(NC(=O)C2(c3ccc(OC)c(OC)c3)CCCC2)cc1	.	.	27	.	.	.
c1ccc2c(N3CCCCC3)nc(N3CCCCC3)nc2c1	.	.	23.1	.	.	.
Cc1ccc(-c2nn3c(C)nnc3c3ccccc23)cc1S(=O)(=O)NC(C)c1ccccc1 (stereo unspecified)	.	.	17.6	.	.	19.1
COc1ccccc1OCCCCN1CCN(C(c2ccccc2)c2ccccc2)CC1	.	.	20.4	.	.	25.1
CC(=O)c1c(C)nc2ccc(Br)cc2c1C(=O)O	.	.	.	.	/	/
CCOC(=O)CSC1=C(C#N)C(c2ccco2)C(C(=O)Nc2cccc(C(F)(F)F)c2)=C(C)N1 (stereo unspecified)	.	.	18	.	.	19
c1coc(CNc2nc(N3CCCCC3)nc3ccccc23)c1	.	.	26.4	.	.	.
COc1ccccc1Nc1nc2nonc2nc1N1CCCCC1C (stereo unspecified)	.	.	19	.	.	.
OCCNCCOc1ccccc1F	.	.	.	.	/	/
C/C(=N\NC(=S)NCCc1ccccc1)c1ccc(C)cc1	.	.	17	.	.	.
O=C(Nc1ccc(F)cc1F)c1ccc(COc2c(F)c(F)cc(F)c2F)o1	.	.	18	.	.	.
C/C=C/Cn1c(SCc2ccc(C)cc2)nc2c1c(=O)[nH]c(=O)n2C	.	.	26	.	22	42
SMILES	NPY1 pot ag	NPY-Y1 antag	NPY Y2 blocker	NPY2 pot ag	NPY-Y1 antag ct	NPY2 antag conf
COc1cccc(F)c1C(=O)NC(=O)Nc1ccc2nc(C)oc2c1	.	/	/	.	/	/
Brc1ccc2c(c1)OCCOCCOc1cc(Br)ccc1OCCOCCOCCO2	.	.	23.8	.	.	.
CN1CCC(Oc2ccccc2Sc2ccccc2)CC1	.	.	18	.	.	22
Cc1cc2c(c(Sc3ccccc3)n1)C(=O)OC2	.	.	22	.	.	.
Fc1cccc(Cl)c1Cn1nnc2c(NCc3ccncc3)ncnc21	.	.	/	.	/	/
O=C(CC12CC3CC(CC(C3)C1)C2)NC(=S)Nc1ccc(CN2CCOCC2)cc1	.	.	/	.	/	/
CC1CCN(CCCNC(=O)c2ccc(CSCc3cccc(Cl)c3)o2)CC1	.	.	17	.	.	.

Compound activity deposited in PubChem by The Scripps Research Institute Molecular Screening Center.
